Assay results: ChEMBL document CHEMBL1148331, “Aziridinyldinitrobenzamides: synthesis and structure-activity relationships for activation by E. coli nitroreductase” (J Med Chem, 2004)
≈ marks a conversion by molar mass, not a printed value.

Tests used:
EMT6 [1] = test: Growth inhibitory potency against NTR-Transfected (nitroreductase) mouse mammary cell line known as EMT6-NTRpuro cell line; assay type: functional, cell-based
In short: (§1)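 Log-phase cells were seeded in αMEM with 5% FBS at 50–800 cells/well and grown for 18 h. Prodrug was added from DMSO stock diluted in medium and left for 18 h, then washed out. Regrowth lasted 3 days for V79 and EMT6 lines and 4 days for WiDr and Skov3 lines. Cell density was read by sulforhodamine B staining. IC50 was interpolated as 50% of control absorbance on the same plate. Ratio = IC50 of parental (NTR-ve) line / IC50 of NTR-transfected line.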

WiDr-NTR = test: Growth inhibitory potency against NTR-Transfected (nitroreductase) human colon cell line known as WiDr-NTRneo cell line; assay type: functional, cell-based; in short: as §1
SK-OV-3 [2] = test: Growth inhibitory potency against NTR-Transfected (nitroreductase) human ovarian cell line known as SKOV3-NTR neo cell line; assay type: functional, cell-based; in short: as §1
[3] = Ratio of growth inhibition of NTR-transfected human colon cell line to that of parental cell line (IC50 (NTR-)/IC50 (NTR+); assay type: functional; in short: as §1
V79 [4] = test: Growth inhibitory potency against NTR-Transfected (nitroreductase) chinese hamster fibroblast known as V79-NTRpuro cell line; assay type: functional, cell-based; conditions: Cricetulus griseus; in short: as §1
[5] = Partition coefficient (logP); assay type: physicochemical; conditions: octanol/water
In short: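 Partition measured between n-octanol and water.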

EMT6 [6] = test: Ratio of growth inhibition of NTR-transfected mouse mammary cell line to that of parental cell line (IC50 (NTR-)/IC50 (NTR+); assay type: functional; in short: as §1
[7] = Solubility in culture medium; assay type: physicochemical
In short: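 Solubility limit (mM) determined in cell culture medium.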

SK-OV-3 [8] = test: Ratio of growth inhibition of NTR-transfected human ovarian cell line to that of parental cell line (IC50 (NTR-)/IC50 (NTR+); assay type: functional; in short: as §1
V79 [9] = test: Effective concentration of 10% cell survival for targets in V79 MCL (multicellular layer) grown from targets; assay type: functional, Cricetulus griseus
In short: (§2)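 V79 multicellular layers were grown on collagen-coated microporous inserts for 3 days, stirred, under 5% CO2/air. Cocultures held 3% V79-NTRpuro activators and 97% V79oua targets; the other layers held targets only. Layers were exposed to prodrug over a concentration range for 5 h at 37 °C under 5% CO2/95% O2. Cells were then plated clonogenically in 1 mM ouabain (targets) or 15 µM puromycin (activators). After 6 days, colonies of more than 50 cells were counted and the concentration giving 10% survival was taken.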

V79 [10] = test: Effective concentration of 10% cell survival for activators in V79 MCL (multicellular layer) cocultures; assay type: functional, Cricetulus griseus; in short: as §2
V79 [11] = test: Effective concentration of 10% cell survival for targets in V79 MCL (multicellular layer) cocultures; assay type: functional, Cricetulus griseus; in short: as §2
Mus musculus [12] = test: In vivo median growth delay against CD-1 nude mice bearing WiDr-nitroreductase tumors at a dose 178 (umol/kg); assay type: functional
Mus musculus [13] = test: In vivo activity against WiDr-nitroreductase tumors in mice at a dose of 178 (umol/kg); 1/7; assay type: functional
Mus musculus [14] = test: In vivo activity against WiDr-nitroreductase tumors in mice at a dose of 178 (umol/kg); 2/7; assay type: functional
Mus musculus [15] = test: In vivo activity against WiDr-nitroreductase tumors in mice at a dose of 300 (umol/kg); 0/7; assay type: functional
Mus musculus [16] = test: In vivo activity against WiDr-nitroreductase tumors in mice at a dose of 300 (umol/kg); 1/7; assay type: functional
WiDr [17] = test: Effective concentration of 10% cell survival for targets in WiDr MCL (multicellular layer) cocultures; assay type: functional, Homo sapiens
In short: (§3)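 WiDr multicellular layers were grown on collagen-coated inserts for 6 days. Cocultures held 10% WiDr-NTRneo activators and 90% WiDr targets; the other layers held targets only. Layers were exposed to prodrug over a range of concentrations for 5 h at 37 °C, stirred, under 5% CO2/95% O2. Cells were plated clonogenically, with activators selected in 0.3 mg/mL G418. After 14 days, colonies of more than 50 cells were counted and the concentration giving 10% survival was derived.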

WiDr [18] = test: Effective concentration of 10% cell survival for targets in WiDr MCL (multicellular layer) grown from targets; assay type: functional, Homo sapiens; in short: as §3
Mus musculus [19] = test: In vivo median growth delay against CD-1 nude mice bearing WiDr-nitroreductase tumors at a dose 300 (umol/kg); assay type: functional
WiDr [20] = test: Effective concentration of 10% cell survival for activators in WiDr MCL (multicellular layer) cocultures; assay type: functional, Homo sapiens; in short: as §3
Mus musculus [21] = test: In vivo activity against WiDr-nitroreductase tumors in mice at a dose of 750 (umol/kg); 1/7; assay type: functional
Mus musculus [22] = test: In vivo activity against WiDr-nitroreductase tumors in mice at a dose of 750 (umol/kg); 0/7; assay type: functional
Mus musculus [23] = test: In vivo median growth delay against CD-1 nude mice bearing WiDr-nitroreductase tumors at a dose 750 (umol/kg); assay type: functional
Mus musculus [24] = test: In vivo activity against WiDr-nitroreductase tumors in mice at a dose of 200 (umol/kg); 31/53; assay type: functional
Mus musculus [25] = test: In vivo median growth delay against CD-1 nude mice bearing WiDr-nitroreductase tumors at a dose 200 (umol/kg); assay type: functional
Mus musculus [26] = test: In vivo activity against WiDr-nitroreductase tumors in mice at a dose of 200 (umol/kg); 12/53; assay type: functional

Compound | IC50 (EMT6 [1]) | IC50 (WiDr-NTR) | IC50 (SK-OV-3 [2]) | Ratio [3] | IC50 (V79 [4]) | logP ([5]; read-out: logP) | Ratio (EMT6 [6]) | solubility [7] | Ratio (SK-OV-3 [8]) | also measured
O=C(NCCn1ccnc1)c1cc(N2CC2)c([N+](=O)[O-])cc1[N+](=O)[O-] | 0.29 µM | 1.1 µM | 0.58 µM | 41.5 | 0.31 µM | -0.48 | 278 | 1100 µM (≈ 381 µg/mL) | 105 | –
CC(=O)CCNC(=O)c1cc(N2CC2)c([N+](=O)[O-])cc1[N+](=O)[O-] | 0.31 µM | 2.6 µM | 2.5 µM | 63.6 | 0.33 µM | 0.56 | 1520 | 800 µM (≈ 258 µg/mL) | 270 | T (V79 [9]): 1900 µM; Ac (V79 [10]): 20 µM; Tc (V79 [11]): 200 µM
CS(=O)(=O)c1cc([N+](=O)[O-])c(C(N)=O)cc1N1CC1 | 11 µM | 22 µM | 21.8 µM | 10 | 40 µM | -0.3 | 25 | 780 µM (≈ 223 µg/mL) | 19 | –
NC(=O)c1ccc([N+](=O)[O-])c(N2CC2)c1 | 41.4 µM | 62.4 µM | 61 µM | 1.6 | 61.5 µM | 0.47 | 2.8 | 430 µM (≈ 89.1 µg/mL) | 1.6 | –
CS(=O)(=O)c1cc([N+](=O)[O-])c(N2CC2)cc1C(=O)NCC(O)CO (stereo not given) | 84.5 µM | 281 µM | 160 µM | 10 | 132 µM | -0.96 | 32 | 4150 µM (≈ 1490 µg/mL) | 26 | –
CS(=O)(=O)c1cc([N+](=O)[O-])c(N2CC2)cc1C(N)=O | 3.6 µM | 26 µM | 6.3 µM | 33 | 8.8 µM | -0.41 | 125 | 880 µM (≈ 251 µg/mL) | 160 | Growth delay (Mus musculus [12]): 17 days; Cures (Mus musculus [13]): 1; Deaths (Mus musculus [14]): 2
NC(=O)c1cc(N2CC2)ccc1[N+](=O)[O-] | 67 µM | 89 µM | – | – | 81 µM | 0.7 | – | 3400 µM (≈ 704 µg/mL) | – | –
NC(=O)c1c([N+](=O)[O-])ccc(N2CC2)c1[N+](=O)[O-] | 27 µM | 58.2 µM | 65.8 µM | 5.9 | 135 µM | -0.17 | 9.2 | 2700 µM (≈ 681 µg/mL) | 9.6 | –
O=C(NCCN1CCOCC1)c1cc(N2CC2)c([N+](=O)[O-])cc1[N+](=O)[O-] | 0.053 µM | 0.72 µM | 0.45 µM | 183 | 0.15 µM | 0.31 | 4020 | 1800 µM (≈ 658 µg/mL) | 1100 | Deaths (Mus musculus [15]): 0; Cures (Mus musculus [16]): 1; Tc (WiDr [17]): 105 µM; T (WiDr [18]): 680 µM; Growth delay (Mus musculus [19]): 35 days; T (V79 [9]): 1600 µM; Ac (V79 [10]): 11.5 µM; Tc (V79 [11]): 470 µM; Ac (WiDr [20]): 8.5 µM
O=C(NCCCN1CCOCC1)c1cc(N2CC2)c([N+](=O)[O-])cc1[N+](=O)[O-] | 0.04 µM | 0.24 µM | 0.15 µM | 122 | 0.048 µM | -1.05 | 3310 | 1600 µM (≈ 607 µg/mL) | 732 | –
O=C(NCCCCN1CCOCC1)c1cc(N2CC2)c([N+](=O)[O-])cc1[N+](=O)[O-] | 0.06 µM | 0.31 µM | 0.3 µM | 93 | 0.21 µM | -0.48 | 12170 | 5600 µM (≈ 2200 µg/mL) | 513 | –
NC(=O)c1cc([N+](=O)[O-])cc([N+](=O)[O-])c1N1CC1 | 1.3 µM | 13 µM | 6.1 µM | 85 | 1.2 µM | 0.34 | 627 | 1300 µM (≈ 328 µg/mL) | 281 | Cures (Mus musculus [21]): 1; Deaths (Mus musculus [22]): 0; Growth delay (Mus musculus [23]): 47 days; T (V79 [9]): >2000 µM; Ac (V79 [10]): 450 µM; Tc (V79 [11]): >2000 µM
NC(=O)c1cc([N+](=O)[O-])c(N2CC2)c([N+](=O)[O-])c1 | > 20 µM | > 20 µM | > 20 µM | – | > 20 µM | 0.59 | – | 40 µM (≈ 10.1 µg/mL) | – | –
CN(CCN1CCOCC1)C(=O)c1cc(N2CC2)c([N+](=O)[O-])cc1[N+](=O)[O-] | 1.8 µM | 8.1 µM | 13 µM | 21 | 1.8 µM | -0.26 | 309 | 3300 µM (≈ 1250 µg/mL) | 46 | –
NC(=O)c1cc(N2CC2)c([N+](=O)[O-])cc1[N+](=O)[O-] [TRETAZICAR] | – | 1.14 µM | 0.64 µM | 51.1 | – | – | 947 | – | 317 | Cures (Mus musculus [24]): 31; Growth delay (Mus musculus [25]): >87 days; Tc (WiDr [17]): 252 µM; T (WiDr [18]): 513 µM; logP [5]: 0.14; T (V79 [9]): 1400 µM; Deaths (Mus musculus [26]): 12; Ac (V79 [10]): 23 µM; Tc (V79 [11]): 173 µM; Ac (WiDr [20]): 33 µM
